Data: PMC8693751 (RSC Advances, 2021)
Entries after “also recorded” stand apart in the source; their conditions may differ. Where two headings read alike, the source gives them in different places.

How the values were obtained:
[1] = tested on: L. amazonensis promastigotes; conditions: cited from earlier work
[2] = tested on: L. infantum promastigotes; conditions: cited from earlier work
[3] = tested on: L. amazonensis promastigotes; assay: Leishmanicidal activity against promastigote forms, L. amazonensis; type: cell-based, Leishmania amazonensis
Procedure, shortened: (§1)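 Promastigotes (L. amazonensis WHOM/00LTB0016; L. infantum MHOM/MA/67/ITMAP-263) at 1 × 10⁶ cells/mL in Schneider's medium with 10% FBS were exposed to eight test compound levels (1.5–200 μg mL−1) for 72 h at 26 °C. Untreated cells were the negative control and miltefosine the standard.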

[4] = tested on: L. infantum promastigotes; assay: Leishmanicidal activity against promastigote forms, L. infantum; type: cell-based, Leishmania infantum
Procedure, shortened: as §1

[5] = tested on: T. cruzi amastigotes (Tulahuen strain); assay: Amastigote assay; type: cell-based; conditions: Trypanosoma cruzi, L929, read-out: Amastigote, IC50
Procedure, shortened: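 Tulahuen T. cruzi expressing E. coli beta-galactosidase, grown in L-929 fibroblasts in RPMI 1640 without phenol red with 10% FBS and glutamine. Fibroblasts were seeded at 4.0 × 10³/well overnight (37 °C, 5% CO2), then given trypomastigotes at 4.0 × 10⁴/well for 2 h before the free parasites were removed. At 48 h, test compound in DMSO was added (0.625–20 μg mL−1, six levels, quadruplicate). After 7 days, 100 μM chlorophenol red β-D-galactopyranoside and 0.1% Nonidet P-40 were added overnight at 37 °C and A570 read as % growth inhibition. Benznidazole was the positive control; two independent experiments.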

[6] = tested on: LLC-MK2 cells; conditions: read-out: LLC-MK2, CC50, cited from earlier work
[7] = tested on: T. cruzi trypomastigotes; assay: Cell death assessment through flow cytometry; type: cell-based, Trypanosoma cruzi; conditions: for double-positive (double-stained) cells (upper right quadrant): 24 hours
Procedure, shortened: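 […] trypomastigotes taken from infected L929 supernatant were seeded at 4 × 10⁵/well in RPMI-1640 with test compound (in DMSO) at three levels, 37 °C for 24 h. Benznidazole was the positive control and medium the negative control. Cells were washed in PBS, placed in binding buffer, and labelled with propidium iodide (50 μg mL−1 solution) plus Annexin-FITC for 15 min at room temperature in the dark. 20000 events were acquired, in triplicate, and analysed by ANOVA with Dunnett's test (p < 0.05).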

[8] = read-out: IC50L.inf, earlier carboxylic acids
[9] = Leishmania amazonensis, 72 h, read-out: Promastigotes IC50L.Ama, 72 hours
[10] = Leishmania infantum, 72 h, read-out: Promastigotes IC50L.Inf, 72 hours

Structure (SMILES) | IC50 [3, 9] [µM] | IC50 [4, 10] [µM] | also measured
CCOC(=O)c1csc(NN=Cc2ccccc2Cl)n1 [1b, Ethyl 2-(2-(2-chlorobenzylidene)hydrazinyl)thiazole-4-carboxylate] | 27.9 | 14.4 | IC50 ([1]; read-out: IC50L.ama, earlier carboxylic acids): 34.5 µM; IC50 [2, 8]: 59.5 µM
CCOC(=O)CC1SC(=NN=Cc2cccc(O)c2)NC1=O (centres unmarked) [2k, Ethyl 2-(2-(3-hydroxybenzylidene)hydrazono)-4-oxothiazolidine-5-acetate] | 364 | 370 | –
CCOC(=O)c1csc(NN=Cc2cccc(OC)c2)n1 [1d, Ethyl 2-(2-(3-methoxybenzylidene)hydrazinyl)thiazole-4-carboxylate] | 159 | 104 | –
CCOC(=O)c1csc(NN=Cc2ccc(OC)cc2)n1 [1c, Ethyl 2-(2-(4-methoxybenzylidene)hydrazinyl)thiazole-4-carboxylate] | 392 | 332 | IC50 [2, 8]: 85.3 µM
CCOC(=O)CC1SC(=NN=Cc2cccc([N+](=O)[O-])c2)NC1=O (centres unmarked) [2g, Ethyl 2-(2-(3-nitrobenzylidene)hydrazono)-4-oxothiazolidine-5-acetate] | 309 | 329 | –
CCOC(=O)CC1SC(=NN=Cc2ccc(Br)cc2)NC1=O (centres unmarked) [2d, Ethyl 2-(2-(4-bromobenzylidene)hydrazono)-4-oxothiazolidine-5-acetate] | 14.6 | 14.5 | –
CCOC(=O)CC1SC(=NN=Cc2ccc(O)c(OC)c2)NC1=O (centres unmarked) [2p, Ethyl 2-(2-(4-hydroxy-3-methoxybenzylidene)hydrazono)-4-oxothiazolidine-5-acetate] | 233 | 320 | –
CCOC(=O)CC1SC(=NN=Cc2ccccc2Cl)NC1=O (centres unmarked) [2c, Ethyl 2-(2-(2-chlorobenzylidene)hydrazono)-4-oxothiazolidine-5-acetate] | 114 | 129 | –
CCOC(=O)c1csc(NN=C(C)c2ccccc2)n1 [1g, Ethyl 2-(2-(1-phenylethylidene)hydrazinyl)thiazole-4-carboxylate] | 43 | 37.4 | IC50 [5]: 40.7 µM
CCCCCCCCCCCCCCCCOP(=O)([O-])OCC[N+](C)(C)C [Miltefosine, reference compound] | – | – | CC50 ([6]; standard drug Miltefosine): 12.3 µM; IC50 ([1]; read-out: Promastigotes IC50L.Ama, standard drug Miltefosine): 36.3 µM; IC50 ([2]; read-out: Promastigotes IC50L.Inf, standard drug Miltefosine): 53.7 µM
CCOC(=O)CC1SC(=NN=Cc2ccccc2C)NC1=O (centres unmarked) [2n, Ethyl 2-(2-(2-methylbenzylidene)hydrazono)-4-oxothiazolidine-5-acetate] | 268 | 168 | –
CCOC(=O)CC1SC(=NN=Cc2ccccc2)NC1=O (centres unmarked) [2a, Ethyl 2-((2-benzylidene)hydrazono)-4-oxothiazolidine-5-acetate] | 367 | 365 | –
CCOC(=O)c1csc(NN=Cc2ccco2)n1 [1h, Ethyl 2-(2-(furan-2-ylmethylene)hydrazinyl)thiazole-4-carboxylate] | 451 | 374 | IC50 [5]: 75.4 µM
O=C(Cn1ccnc1[N+](=O)[O-])NCc1ccccc1 [BZD, Benznidazole, reference compound] | – | – | CC50 ([6]; standard drug BZD): 615 µM; double-positive (double-stained) cells (upper right quadrant) ([7]; at 2 × IC50 (1f 1.66 μM; BZD 70.8 μM)): 19.56%; IC50 [5]: 5.65 µM
CCOC(=O)CC1SC(=NN=Cc2ccccc2[N+](=O)[O-])NC1=O (centres unmarked) [2h, Ethyl 2-(2-(2-nitrobenzylidene)hydrazono)-4-oxothiazolidine-5-acetate] | 17 | 295 | –
COC(=O)CC1SC(=NN=Cc2ccc(Cl)cc2)NC1=O (centres unmarked) [2b, Methyl 2-(2-(4-chlorobenzylidene)hydrazono)-4-oxothiazolidine-5-acetate] | 91.4 | 33.2 | –
CCOC(=O)CC1SC(=NN=Cc2ccc(OC)cc2)NC1=O (centres unmarked) [2i, Ethyl 2-(2-(4-methoxybenzylidene)hydrazono)-4-oxothiazolidine-5-acetate] | 169 | 147 | –
CCOC(=O)c1csc(NN=Cc2ccccc2Br)n1 [1f, Ethyl 2-(2-(2-bromobenzylidene)hydrazinyl)thiazole-4-carboxylate] | 23.3 | 23.5 | cell death mechanism of T. cruzi ([7]; PI / Annexin-V staining): necrosis and apoptosis; also recorded: consistent with necrosis; double-positive (double-stained) cells (upper right quadrant) ([7]; at 4 × IC50 (1f 3.32 μM; BZD 141.6 μM)): 17.58%; IC50 [5]: 56.5 µM; IC50 ([3]; read-out: Promastigotes IC50L.Ama, 72 hours): 24.3 µM
CCOC(=O)CC1SC(=NN=Cc2ccc(C)cc2)NC1=O (centres unmarked) [2m, Ethyl 2-(2-(4-methylbenzylidene)hydrazono)-4-oxothiazolidine-5-acetate] | 13.3 | 18.8 | IC50 ([4]; read-out: Promastigotes IC50L.Inf, 72 hours): 18.8 µM
CCOC(=O)CC1SC(=NN=Cc2ccccc2OC)NC1=O (centres unmarked) [2j, Ethyl 2-(2-(2-methoxybenzylidene)hydrazono)-4-oxothiazolidine-5-acetate] | 186 | 236 | –
CCOC(=O)c1csc(NN=Cc2cccc(Br)c2)n1 [1e, Ethyl 2-(2-(3-bromobenzylidene)hydrazinyl)thiazole-4-carboxylate] | 246 | 170 | –
CCOC(=O)c1csc(NN=Cc2cccc(Cl)c2)n1 [1a, Ethyl 2-(2-(3-chlorobenzylidene)hydrazinyl)thiazole-4-carboxylate] | 189 | 164 | IC50 [5]: 16.9 µM
CCOC(=O)CC1SC(=NN=Cc2cccc(Br)c2)NC1=O (centres unmarked) [2e, Ethyl 2-(2-(3-bromobenzylidene)hydrazono)-4-oxothiazolidine-5-acetate] | 120 | 116 | –
CCOC(=O)CC1SC(=NN=C2CCCc3ccccc32)NC1=O (centres unmarked) [2o, Ethyl 2-((2-(3,4-dihydronaphthalen-1(2H)-ylidene))hydrazono)-4-oxo-thiazolidin-5-acetate] | 180 | 176 | –
CCOC(=O)CC1SC(=NN=Cc2ccccc2O)NC1=O (centres unmarked) [2l, Ethyl 2-(2-(2-hydroxybenzylidene)hydrazono)-4-oxothiazolidine-5-acetate] | 84.3 | 67.3 | –
CCOC(=O)CC1SC(=NN=Cc2ccc([N+](=O)[O-])cc2)NC1=O (centres unmarked) [2f, Ethyl 2-(2-(4-nitrobenzylidene)hydrazono)-4-oxothiazolidine-5-acetate] | 57.5 | 325 | –
